# Assay results: ChEMBL document CHEMBL1154808, “Synthesis, characterization and biological activities of some new benzo[b]thiophene derivatives” (2010)
# What was measured:
# Assay type in all cases: functional
# Pseudomonas aeruginosa = test: Antibacterial activity against Pseudomonas aeruginosa after 16 to 18 hrs by serial dilution method
# Procedure, shortened: (§1)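 Compounds were dissolved in DMF and serially diluted. A standard drop of the prepared culture was added to each dilution, and tubes were incubated for 16–18 h at 37 °C. MIC was read as the highest dilution that stayed clear with no turbidity, determined separately for each organism. Candida albicans was tested by the same procedure.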
# Candida albicans = test: Antifungal activity against Candida albicans after 16 to 18 hrs by serial dilution method; procedure, shortened: as §1
# Bacillus subtilis = test: Antibacterial activity against Bacillus subtilis after 16 to 18 hrs by serial dilution method; procedure, shortened: as §1
# Staphylococcus aureus = test: Antibacterial activity against Staphylococcus aureus after 16 to 18 hrs by serial dilution method; procedure, shortened: as §1
# Escherichia coli = test: Antibacterial activity against Escherichia coli after 16 to 18 hrs by serial dilution method; procedure, shortened: as §1
compound,measurement,setting,value
CC1=NN(C(=O)c2sc3ccccc3c2Cl)C(=O)/C1=N/Nc1ccc(C)cc1[N+](=O)[O-],MIC,Pseudomonas aeruginosa,6 µg/mL
same,MIC,Candida albicans,6 µg/mL
same,MIC,Bacillus subtilis,6 µg/mL
same,MIC,Staphylococcus aureus,6 µg/mL
same,MIC,Escherichia coli,6 µg/mL
Clc1ccccc1OCc1nnc2sc(-c3sc4ccccc4c3Cl)nn12,MIC,Pseudomonas aeruginosa,6 µg/mL
same,MIC,Candida albicans,6 µg/mL
same,MIC,Bacillus subtilis,6 µg/mL
same,MIC,Staphylococcus aureus,6 µg/mL
same,MIC,Escherichia coli,6 µg/mL
Cc1ccc(OCc2nnc3sc(-c4sc5ccccc5c4Cl)nn23)cc1,MIC,Pseudomonas aeruginosa,6 µg/mL
same,MIC,Candida albicans,6 µg/mL
same,MIC,Bacillus subtilis,6 µg/mL
same,MIC,Staphylococcus aureus,6 µg/mL
same,MIC,Escherichia coli,6 µg/mL
Clc1ccccc1OCc1nnc(-c2sc3ccccc3c2Cl)o1,MIC,Pseudomonas aeruginosa,6 µg/mL
same,MIC,Candida albicans,6 µg/mL
same,MIC,Bacillus subtilis,6 µg/mL
same,MIC,Staphylococcus aureus,6 µg/mL
same,MIC,Escherichia coli,6 µg/mL
Clc1ccc(OCc2nnc(-c3sc4ccccc4c3Cl)o2)c(Cl)c1,MIC,Pseudomonas aeruginosa,6 µg/mL
same,MIC,Candida albicans,6 µg/mL
same,MIC,Bacillus subtilis,6 µg/mL
same,MIC,Staphylococcus aureus,6 µg/mL
same,MIC,Escherichia coli,6 µg/mL
O=C(c1sc2ccccc2c1Cl)n1nc(-c2ccc([N+](=O)[O-])s2)cc1-c1ccc(Cl)cc1,MIC,Pseudomonas aeruginosa,6 µg/mL
same,MIC,Candida albicans,3 µg/mL
same,MIC,Bacillus subtilis,6 µg/mL
same,MIC,Staphylococcus aureus,3 µg/mL
same,MIC,Escherichia coli,6 µg/mL
O=C(c1sc2ccccc2c1Cl)n1nc(-c2ccc([N+](=O)[O-])s2)cc1-c1ccccc1,MIC,Pseudomonas aeruginosa,6 µg/mL
same,MIC,Candida albicans,6 µg/mL
same,MIC,Bacillus subtilis,6 µg/mL
same,MIC,Staphylococcus aureus,3 µg/mL
same,MIC,Escherichia coli,3 µg/mL
CC1=NN(C(=O)c2sc3ccccc3c2Cl)C(=O)/C1=N/Nc1ccc(Cl)cc1C,MIC,Pseudomonas aeruginosa,6 µg/mL
same,MIC,Candida albicans,6 µg/mL
same,MIC,Bacillus subtilis,6 µg/mL
same,MIC,Staphylococcus aureus,6 µg/mL
same,MIC,Escherichia coli,6 µg/mL
COc1ccc(-c2cc(-c3ccc(Cl)cc3)n(C(=O)c3sc4ccccc4c3Cl)n2)cc1,MIC,Pseudomonas aeruginosa,6 µg/mL
same,MIC,Candida albicans,6 µg/mL
same,MIC,Bacillus subtilis,6 µg/mL
same,MIC,Staphylococcus aureus,6 µg/mL
same,MIC,Escherichia coli,6 µg/mL
OC(Cn1cncn1)(Cn1cncn1)c1ccc(F)cc1F [FLUCONAZOLE],MIC,Candida albicans,6 µg/mL
CC1=NN(C(=O)c2sc3ccccc3c2Cl)C(=O)/C1=N/Nc1ccccc1,MIC,Pseudomonas aeruginosa,6 µg/mL
same,MIC,Candida albicans,6 µg/mL
same,MIC,Bacillus subtilis,6 µg/mL
same,MIC,Staphylococcus aureus,6 µg/mL
same,MIC,Escherichia coli,6 µg/mL
CC1=NN(C(=O)c2sc3ccccc3c2Cl)C(=O)/C1=N/Nc1cc(Cl)ccc1Cl,MIC,Pseudomonas aeruginosa,6 µg/mL
same,MIC,Candida albicans,6 µg/mL
same,MIC,Bacillus subtilis,6 µg/mL
same,MIC,Staphylococcus aureus,12.5 µg/mL
same,MIC,Escherichia coli,6 µg/mL
COc1ccc(-c2cc(-c3ccccc3)n(C(=O)c3sc4ccccc4c3Cl)n2)cc1,MIC,Pseudomonas aeruginosa,6 µg/mL
same,MIC,Candida albicans,3 µg/mL
same,MIC,Bacillus subtilis,6 µg/mL
same,MIC,Staphylococcus aureus,6 µg/mL
same,MIC,Escherichia coli,6 µg/mL
NC(=O)N/N=C/c1ccc([N+](=O)[O-])o1 [NITROFURAZONE],MIC,Pseudomonas aeruginosa,12.5 µg/mL
same,MIC,Bacillus subtilis,12.5 µg/mL
same,MIC,Staphylococcus aureus,12.5 µg/mL
same,MIC,Escherichia coli,6 µg/mL
